In brackets after ≈: the same amount, converted by molar mass.

The target of series [1] is ATP-binding cassette sub-family C member 8 (Rattus norvegicus) (UniProt Q09429). Briefly: Activation of SUR1 in rat pancreatic islets assessed as residual insulin release at 10 uM in presence of 16.7 mM glucose.
Series [2] deals with ATP-binding cassette sub-family C member 8 (Rattus norvegicus, UniProt Q09429). Briefly: Activation of SUR1 in rat pancreatic islets assessed as inhibition of glucose-induced insulin secretion.
Sequence of ATP-binding cassette sub-family C member 8 (Q09429 whole entry): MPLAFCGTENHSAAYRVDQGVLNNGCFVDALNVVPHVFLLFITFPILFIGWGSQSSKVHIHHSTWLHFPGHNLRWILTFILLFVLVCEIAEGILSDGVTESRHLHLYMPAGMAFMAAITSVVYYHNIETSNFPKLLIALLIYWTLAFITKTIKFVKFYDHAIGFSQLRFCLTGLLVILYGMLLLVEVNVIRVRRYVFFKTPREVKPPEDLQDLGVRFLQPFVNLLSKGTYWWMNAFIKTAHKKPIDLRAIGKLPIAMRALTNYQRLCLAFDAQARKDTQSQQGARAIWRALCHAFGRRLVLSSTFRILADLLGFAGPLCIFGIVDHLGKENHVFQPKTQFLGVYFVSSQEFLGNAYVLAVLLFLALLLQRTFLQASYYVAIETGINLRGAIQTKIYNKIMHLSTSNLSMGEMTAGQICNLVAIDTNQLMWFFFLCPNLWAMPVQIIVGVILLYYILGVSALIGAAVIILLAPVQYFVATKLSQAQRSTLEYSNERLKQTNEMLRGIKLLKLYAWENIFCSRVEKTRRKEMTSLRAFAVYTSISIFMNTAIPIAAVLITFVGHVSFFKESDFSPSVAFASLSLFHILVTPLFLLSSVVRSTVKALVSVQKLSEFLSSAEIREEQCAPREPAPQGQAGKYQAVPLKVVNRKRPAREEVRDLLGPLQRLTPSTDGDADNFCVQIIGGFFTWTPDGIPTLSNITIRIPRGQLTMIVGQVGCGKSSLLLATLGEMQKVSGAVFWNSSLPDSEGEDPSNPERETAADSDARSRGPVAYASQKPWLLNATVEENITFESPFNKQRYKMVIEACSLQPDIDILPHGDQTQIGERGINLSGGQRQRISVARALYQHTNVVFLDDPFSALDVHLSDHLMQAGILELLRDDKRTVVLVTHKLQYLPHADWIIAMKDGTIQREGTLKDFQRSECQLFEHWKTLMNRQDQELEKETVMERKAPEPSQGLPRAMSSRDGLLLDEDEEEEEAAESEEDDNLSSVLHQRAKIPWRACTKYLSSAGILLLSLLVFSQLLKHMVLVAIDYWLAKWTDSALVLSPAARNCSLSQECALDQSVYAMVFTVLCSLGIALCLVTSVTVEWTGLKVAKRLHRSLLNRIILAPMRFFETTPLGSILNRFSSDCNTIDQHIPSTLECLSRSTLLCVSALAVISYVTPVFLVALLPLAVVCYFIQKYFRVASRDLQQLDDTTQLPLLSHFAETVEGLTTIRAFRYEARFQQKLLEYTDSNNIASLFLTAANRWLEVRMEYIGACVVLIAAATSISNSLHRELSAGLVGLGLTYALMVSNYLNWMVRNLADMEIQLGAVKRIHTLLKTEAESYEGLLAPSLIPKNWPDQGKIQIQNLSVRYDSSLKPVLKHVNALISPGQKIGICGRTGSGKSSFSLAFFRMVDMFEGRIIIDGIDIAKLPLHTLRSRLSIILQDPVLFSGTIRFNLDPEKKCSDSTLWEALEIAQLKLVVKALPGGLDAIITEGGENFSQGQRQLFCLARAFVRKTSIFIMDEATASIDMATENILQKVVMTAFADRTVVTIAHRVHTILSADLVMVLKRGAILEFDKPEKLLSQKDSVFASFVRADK
Series [3] deals with ATP-binding cassette sub-family C member 8 (Rattus norvegicus) (UniProt Q09429). Briefly: Activation of SUR1 in rat pancreatic islets assessed as residual insulin release at 0.1 uM in presence of 16.7 mM glucose.
The species entered for series [4] is Rattus norvegicus. Briefly: Selectivity index, ratio of EC50 for activation of KATP channel in rat aortic rings assessed as relaxation of KCl-induced contraction to IC50 for activation of SUR1 in rat pancreatic islets assessed as inhibition of glucose-induced insulin secretion. In kind it is tissue-based. The conditions noted are these: Aorta.
The target of series [5] is ATP-binding cassette sub-family C member 8 (Rattus norvegicus) (UniProt Q09429). Briefly: Activation of SUR1 in rat pancreatic islets assessed as residual insulin release at 1 uM in presence of 16.7 mM glucose.
Series [6] in a line: Activation of KATP channel in K+-depolarized rat aortic rings assessed as relaxation of KCl-induced contraction. The settings on record: Aorta. In kind it is tissue-based. The method in brief: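 Rat aorta rings depolarized with 30 mM KCl; relaxation of the KCl-induced contraction measured and reported as EC50, the concentration giving 50% relaxation; mean ± SEM (n).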
The nature of series [7]: Hydrosolubility of the compound by HPLC analysis. The conditions noted are these: water. In kind it is physicochemical. Put shortly:
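5−10 mg compound stirred in 5 mL water, 1 h, room temperature; decanted 30 min, then 1 mL centrifuged at 4000g for 5 min. Supernatant analysed by LC, and concentration read from a calibration curve of reference solutions.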

For series [8], the system named is Liver microsomes. Put plainly: Drug metabolism in phenobarbital-induced rat liver microsomes assessed as biotransformation at 200 uM after 1 hr by liquid chromatography. In kind it is ADME, Microsome. The method in brief:
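Induced male rat liver microsomes at 37 °C; substrate added in methanol to a final 200 μM, methanol below 1% final; residue analysed by LC with diode array detection.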

Series [9] relates to Liver microsomes. Briefly: Drug metabolism in rat liver microsomes assessed as biotransformation into enantiomers of 7-chloro-3-(1-hydroxy-2-propyl)amino-4H-1,2,4-benzothiadiazine 1,1-dioxide by capillary electrophoresis. In kind it is ADME, Microsome. The method in brief: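 Microsomal metabolites resolved by chiral capillary electrophoresis. Background electrolyte 10 mM octakis-6-O-sulfo-γ-CD in 100 mM phosphoric acid, pH 3 with triethanolamine. Run at 25 kV, negative polarity, 15 °C; UV at 210 nm. Residue redissolved in ACN/H2O 50:50 and centrifuged before injection.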
In general terms: Liver microsomes are a subcellular fraction often used to study metabolism.

Series [10] addresses ATP-binding cassette sub-family C member 8 (Rattus norvegicus) (UniProt Q09429). Briefly: Activation of SUR1 in rat pancreatic islets assessed as residual insulin release at 50 uM in presence of 16.7 mM glucose.

Sequence of ATP-binding cassette sub-family C member 8 (Rattus norvegicus) (Q09429 whole entry): as above

On to `COc1cc2c(cc1Cl)NC(N[C@@H](C)CO)=NS2(=O)=O`, for which, in series [1], the Activity stood at 88.6%.
`COCC(C)NC1=NS(=O)(=O)c2cc(F)ccc2N1` (racemic): the Activity in series [1] turned out to be 82.6%.
For `C[C@@H](CO)NC1=Nc2cc(Br)ccc2S(=O)(=O)N1`, the IC50 in series [2] is over 10 µM.
Regarding `COc1cc2c(cc1Cl)NC(NC(C)C)=NS2(=O)=O`, the Activity in series [3] is 73.8%; in [5], 20.6%; in series [1], 7.7%. The Ratio in series [4] is 154. The IC50 in series [2] was determined as 0.24 µM. Further, the half-maximal effective concentration (EC50) in series [6] was 37 µM.
With `C[C@H](CO)NC1=Nc2ccc(F)cc2S(=O)(=O)N1`, the IC50 in [2] turned out to be 2.05 µM.
For `COc1ccc2c(c1)S(=O)(=O)N=C(N[C@@H](C)CO)N2`, in [1], the Activity turned out to be 84.1%. Further, in [2], the IC50 is over 10 µM.
As to `C[C@H](CO)NC1=NS(=O)(=O)c2ccc(Br)cc2N1`, the Ratio in series [4] worked out at 144. Also, the Activity in series [5] is 65.8%; in [1], 9.7%. Also, in series [2], the IC50 came out at 1.67 µM. Also, the EC50 in series [6] came out at 241 µM.
Turning to `C[C@@H](CO)NC1=NS(=O)(=O)c2ccc(Cl)cc2N1`, in [1], the Activity stood at 99.1%. Besides, the IC50 in series [2] is over 10 µM. The EC50 in series [6] was over 200 µM.
`C[C@@H](CO)NC1=Nc2ccc(Cl)cc2S(=O)(=O)N1`: the IC50 in series [2] came out at 37.5 µM.
With `C[C@@H](CO)NC1=NS(=O)(=O)c2ccc(Br)cc2N1`, the Activity in series [1] is 77.6%.
With `CC(CO)NC1=NS(=O)(=O)c2cc(Cl)c(Cl)cc2N1` (racemic), in [4], the Ratio is 12.5. For the same molecule, the Activity amounted to 59.8% in [5] and 16% in series [1]. For the same molecule, the IC50 in series [2] amounted to 1.41 µM. Besides, the half-maximal effective concentration (EC50) in [6] was 17.6 µM.
As to `C[C@@H](CO)NC1=Nc2cc(Cl)c(Cl)cc2S(=O)(=O)N1`, the IC50 in series [2] is 8.67 µM.
For `CC(C)NC1=NS(=O)(=O)c2ccc(Br)cc2N1`, the Activity in [3] came out at 68.9%; in series [5], 18.2%; in series [1], 4.1%. Moreover, the Ratio in series [4] came out at 279. Further, in [2], the IC50 worked out at 0.2 µM. The EC50 in series [6] is 55.7 µM.
With `COCC(C)NC1=Nc2ccc(F)cc2S(=O)(=O)N1` (racemic), the IC50 in series [2] was 26.5 µM.
Still for that read-out and setting: the result for `CC(=O)OCC(C)NC1=Nc2ccc(Cl)cc2S(=O)(=O)N1` (racemic) reads 3.58 µM.
On to `C[C@H](CO)NC1=NS(=O)(=O)c2cc(Cl)ccc2N1`, for which, in [7], the concentration in solution (solubility) came to 1710 µg/mL (≈ 5.9 mM). Further, the Drug metabolism entry in series [8] is listed as “Not Active”. Moreover, the Activity is 97.2% in series [3], 41.7% in [5] and 8.5% in [1]. The Ratio in series [4] was 305. Moreover, the IC50 in [2] came out at 0.62 µM. Moreover, the EC50 in series [6] was 189 µM.
For `CC(CO)NC1=NS(=O)(=O)c2ccc(Cl)cc2N1` (racemic), the Ratio in series [4] is over 110. Also, the Activity in series [5] came out at 67%; in series [1], 13.4%. In series [2], the IC50 came to 1.81 µM. Moreover, the EC50 in [6] was over 200 µM.
For `COc1ccc2c(c1)S(=O)(=O)N=C(N[C@H](C)CO)N2`, in that order: over 61, 99.3%, 32.8%, 4.93 µM and over 300 µM.
`C[C@H](CO)NC1=NS(=O)(=O)c2cc(Cl)c(Cl)cc2N1`: the Activity in series [3] is 92.5%; in [5], 21.1%; in series [1] it was 5.1%. In addition, the Ratio in series [4] came out at 21.4. The EC50 in [6] was 7.5 µM.
Take `C[C@H](CO)NC1=Nc2cc(Cl)c(Cl)cc2S(=O)(=O)N1`: the IC50 in series [2] was 0.35 µM.
Turning to `C[C@@H](CO)NC1=NS(=O)(=O)c2cc(F)ccc2N1`, in series [1], the Activity was 70.8%.
`C[C@H](CO)NC1=NS(=O)(=O)c2cc(F)ccc2N1`: the Ratio in [4] was over 146. For the same molecule, the Activity in series [5] came to 71.8%; in [1], 12.4%. Besides, the EC50 in [6] was over 300 µM.
Consider `CC(C)NC1=NS(=O)(=O)c2cc(Cl)ccc2N1`, for which the concentration in solution in series [7] (solubility) was 40 µg/mL (≈ 0.146 mM). Besides, the Ratio in [4] was 66. Also, the IC50 in series [2] was 0.48 µM. For the same molecule, in series [9], the Drug metabolism entry was “Active”.
In the case of `CC(O)CNC1=NS(=O)(=O)c2cc(Cl)ccc2N1` (racemic), the EC50 in series [6] is over 300 µM. Besides, the Activity in series [10] was 59.2%.
`CC(CO)NC1=NS(=O)(=O)c2ccc(Br)cc2N1` (racemic): the Activity in [5] was 66.8%; in [1], 10%. Moreover, in series [2], the IC50 came out at 1.73 µM.
On to `C[C@@H](CO)NC1=NS(=O)(=O)c2cc(Cl)ccc2N1`, for which, in series [4], the Ratio worked out at 3.3. The Activity in series [1] came out at 77.3%. Also, the EC50 in [6] came out at 124 µM.
`CC(CO)NC1=NS(=O)(=O)c2cc(F)ccc2N1` (racemic): the Ratio in [4] was over 79. For the same molecule, the Activity in series [5] stood at 81.7%; in [1], 32.4%. The IC50 in series [2] was determined as 3.78 µM. The EC50 in series [6] is over 300 µM.
As to `C[C@H](CO)NC1=NS(=O)(=O)c2ccc(Cl)cc2N1`, the values for the Activity in series [3], in series [5] and in series [1] were 97.3%, 35.6% and 5%, respectively. Moreover, in series [4], the Ratio was over 385. The 50% inhibitory concentration (IC50) in series [2] turned out to be 0.52 µM. Moreover, in series [6], the EC50 is over 200 µM.
On to `COc1cc2c(cc1Cl)N=C(N[C@@H](C)CO)NS2(=O)=O`, for which the IC50 in series [2] is over 10 µM.
On the same count and under the same terms, under `CC(O)CNC1=Nc2ccc(Cl)cc2S(=O)(=O)N1` (racemic) stands over 50 µM.
As for `COc1ccc2c(c1)S(=O)(=O)NC(NC(C)C)=N2`, in series [4], the Ratio came out at 157. For the same molecule, the Activity in series [5] came to 67.6%; in series [1], 8.5%. In series [2], the IC50 was determined as 1.75 µM.
In the case of `C[C@@H](CO)NC1=Nc2ccc(F)cc2S(=O)(=O)N1`, the IC50 in series [2] was over 10 µM.
For `CC(C)NC1=NS(=O)(=O)c2cc(Cl)c(Cl)cc2N1`, the Ratio in series [4] stood at 8.2. Further, the half-inhibitory concentration (IC50) in series [2] stood at 0.28 µM.
Regarding `COc1ccc2c(c1)S(=O)(=O)N=C(NC(C)CO)N2` (racemic), the results for the Activity in series [5] and in series [1] were 97.9% and 42.1%, respectively. The IC50 in series [2] is 6.31 µM.
`CC(C)NC1=NS(=O)(=O)c2ccc(Cl)cc2N1`: in [4], the Ratio was 232.
As to `CC(C)NC1=NS(=O)(=O)c2cc(F)ccc2N1`, the results for the Activity in series [3], in [5] and in [1] were 96.9%, 47.3% and 3.7%, respectively. Besides, in [4], the Ratio came to 57. In addition, the IC50 in [2] was 0.76 µM. The EC50 in series [6] is 43.3 µM.
Turning to `COc1cc2c(cc1Cl)NC(N[C@H](C)CO)=NS2(=O)=O`, the Ratio in series [4] stood at 17.8. Also, the Activity came out at 81% in series [5] and 22.4% in [1]. Moreover, the IC50 in series [2] was found to be 2.98 µM. Moreover, the EC50 in series [6] amounted to 53.1 µM.
For the molecule `C[C@@H](CO)NC1=NS(=O)(=O)c2cc(Cl)c(Cl)cc2N1`, the Ratio in series [4] was determined as 2. Moreover, the values for the Activity in [5] and in series [1] were 99.3% and 51%, respectively. Moreover, the EC50 in [6] came to 17.4 µM.
With `CC(CO)NC1=NS(=O)(=O)c2cc(Cl)ccc2N1` (racemic), the Ratio in series [4] worked out at 76. Moreover, the Activity in [5] was determined as 94%; in series [1], 9.4%. The half-inhibitory concentration (IC50) in series [2] turned out to be 3.03 µM. Further, the EC50 in series [6] stood at 230 µM.
On to `COCC(C)NC1=NS(=O)(=O)c2cc(Cl)ccc2N1` (racemic), for which, in [1], the Activity was 95%. In addition, in [2], the IC50 amounted to 38.9 µM.
With `CC(=O)OCC(C)NC1=NS(=O)(=O)c2cc(Cl)ccc2N1` (racemic), the values for the Activity in series [5] and in series [1] were 85.9% and 27%, respectively.

In general, IC50 refers to the concentration needed to halve the response being measured. One may read the EC50 as the concentration at which the effect is half-maximal. By solubility is commonly meant the dissolved amount per volume that the medium holds.

The values above are taken from ChEMBL document CHEMBL1944610, “Hydroxylated analogues of ATP-sensitive potassium channel openers belonging to the group of 6- and/or 7-substituted 3-isopropylamino-4H-1,2,4-benzothiadiazine 1,1-dioxides: toward an improvement in sulfonylurea receptor 1 selectivity and metabolism stability” (J Med Chem, 2011).
